According to ChEMBL document CHEMBL1132583, “Design and synthesis of novel amphiphilic dendritic galactosides for selective targeting of liposomes to the hepatic asialoglycoprotein receptor” (J Med Chem, 1999):

Assays:
Format in all cases: functional, organism-based
Conditions in all cases: Microsome
Mus musculus [1] = species on record: Mus musculus; experiment: The percent recovery of the addedglycolipid (100 ug) with the liposomes in Mice at 10% w/w (n = 2)
Method in brief: (§1)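 Glycolipid (0–50 μg; 5, 10 or 50% w/w) incubated with sonicated [3H]cholesteryl oleate-labeled egg PC liposomes (100 μg phospholipid) for 30 min at 37 °C. Incorporated and free glycolipid separated by FPLC on Superose-6 or Sephacryl S-1000, PBS pH 7.4 eluent, 50 μL/min. Galactose content of fractions measured by galactose oxidase assay. Recovery is given as percent of added glycolipid eluting with liposomes. Mean ± variation, n = 2.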

Mus musculus [2] = species on record: Mus musculus; experiment: The percent recovery of the addedglycolipid (100 ug) with the liposomes in Mice at 5% w/w (n = 2); method in brief: as §1
Mus musculus [3] = species on record: Mus musculus; experiment: The percent recovery of the addedglycolipid (100 ug) with the liposomes in Mice at 50% w/w (n = 2); method in brief: as §1
Mus musculus [4] = experiment: Uptake by the liver liposomes upon intravenous injection in Mice at 50% w/w (n = 2)
Method in brief: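 Optional asialofetuin preinjection (50 mg/kg) given 1 min before. Liver lobules and blood sampled over time. At 30 min, liver 3H is expressed as % injected dose, corrected for serum radioactivity. Mean ± variation of two experiments.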

Mus musculus [5] = species on record: Mus musculus; experiment: The percent recovery of the addedglycolipid (100 ug) with the liposomes in Mice at 5% w/w of the compound; method in brief: as §1

Row | SMILES | Recovery (Mus musculus [1]) | Recovery (Mus musculus [2]) | Recovery (Mus musculus [3]) | Uptake (Mus musculus [4]) | Recovery (Mus musculus [5])
1 | CCCCCCCC/C=C\CCCCCCCC(=O)O[C@H]1CC[C@@]2(C)C(CC[C@H]3[C@@H]4CC[C@H](C(C)CCC(=O)NCCCC(=O)NCC(=O)NC(COCCC(=O)NCCCNC(=O)CCCCO[C@@H]5O[C@H](CO)[C@H](O)[C@@H](O)[C@H]5O)(COCCC(=O)NCCCNC(=O)CCCCO[C@@H]5O[C@H](CO)[C@H](O)[C@@H](O)[C@H]5O)COCCC(=O)NCCCNC(=O)CCCCO[C@@H]5O[C@H](CO)[C@H](O)[C@@H](O)[C@H]5O)[C@@]4(C)CC[C@@H]32)C1 (stereo partly specified) | 96.5% | 100% | 59.4% | 83.5% | –
2 | CCCCCCCC/C=C\CCCCCCCC(=O)O[C@H]1CC[C@@]2(C)C(=CC[C@H]3[C@@H]4CC[C@H](C(C)CCC(=O)NCCCC(=O)NCC(=O)NC(COCCC(=O)NCCCNC(=O)CCCCO[C@@H]5O[C@H](CO)[C@H](O)[C@@H](O)[C@H]5O)(COCCC(=O)NCCCNC(=O)CCCCO[C@@H]5O[C@H](CO)[C@H](O)[C@@H](O)[C@H]5O)COCCC(=O)NCCCNC(=O)CCCCO[C@@H]5O[C@H](CO)[C@H](O)[C@@H](O)[C@H]5O)[C@@]4(C)CC[C@@H]32)C1 (stereo partly specified) | – | – | – | – | 100%
3 | CCCCCCCC/C=C\CCCCCCCC(=O)O[C@H]1CC[C@@]2(C)C(=CC[C@H]3[C@@H]4CC[C@H](C(C)C(=O)NCCCC(=O)NCC(=O)NC(COCCC(=O)NCCCNC(=O)CCCCO[C@@H]5O[C@H](CO)[C@H](O)[C@@H](O)[C@H]5O)(COCCC(=O)NCCCNC(=O)CCCCO[C@@H]5O[C@H](CO)[C@H](O)[C@@H](O)[C@H]5O)COCCC(=O)NCCCNC(=O)CCCCO[C@@H]5O[C@H](CO)[C@H](O)[C@@H](O)[C@H]5O)[C@@]4(C)CC[C@@H]32)C1 (stereo partly specified) | – | – | – | – | 100%
